Data as given in ChEMBL document CHEMBL2177088, “Melittin suppresses VEGF-A-induced tumor growth by blocking VEGFR-2 and the COX-2-mediated MAPK signaling pathway” (J Nat Prod, 2012).
Calls of active or inactive are those of the source. No cut-off for these calls is given here.

Experiments:
[1] = target: Mitogen-activated protein kinase; ERK1/ERK2 (Homo sapiens) (UniProt P27361+P28482); assay: Inhibition of VEGFA-stimulated ERK1/2 phosphorylation in HUVEC by Western blot analysis; assay type: protein assay
In short: (§1)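 VEGF-A-HUVECs exposed to 1, 5 or 10 μM were lysed with protease and phosphatase inhibitors (1 mM NaF, 1 mM Na3VO4). Lysates (10 μg/lane) were run on 10% SDS-PAGE and immunoblotted (1:1000) for phospho- and total ERK1/2, JNK and p38, detected by HRP-ECL.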

HUVEC [2] = assay: Antiangiogenic activity against VEGFA-stimulated capillary differentiation in HUVEC after 18 hrs by matrigel assay; assay type: functional, cell-based; conditions: Homo sapiens
In short: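 VEGF-A-HUVECs (HUVECs stably transfected with pcDNA3.1 carrying mouse VEGF-A164, G418-selected) were plated at 1 × 10^5 cells on polymerised growth factor-reduced Matrigel (5 mg/mL) with 5, 10 or 20 μM. They were incubated 18 h at 37 °C, 5% CO2, then washed, fixed and photographed (100×). Tube area per random field was quantified by image analysis. Three experiments in triplicate; IC50 read from the dose curve.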

HUVEC [3] = assay: Down regulation of COX2 expression in VEGFA-stimulated HUVEC at 5 to 20 uM after 24 hrs by Western blot analysis; assay type: functional, cell-based; conditions: Homo sapiens
[4] = Cytotoxicity against HUVEC assessed as cell viability at 10 uM after 48 hrs by MTT assay relative to control; assay type: cell-based; conditions: human, HUVEC cells; read-out: Activity
In short: (§2)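 Native (non-transfected) HUVECs were seeded at 1 × 10^4 cells/well on 0.1% gelatin in complete M199 for 24 h. They were then exposed to 1, 5, 10, 20 or 40 μM in serum-free M199 for 48 h at 37 °C. MTT was added for 3 h and formazan dissolved in 2-propanol. After centrifugation, supernatant absorbance was read at 570 nm and expressed as % of control. Three independent experiments in triplicate.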

[5] = Cytotoxicity against HUVEC assessed as cell viability at 20 uM after 48 hrs by MTT assay relative to control; assay type: cell-based; conditions: human, HUVEC cells; read-out: Activity; in short: as §2
[6] = Cytotoxicity against HUVEC assessed as cell viability at 40 uM after 48 hrs by MTT assay relative to control; assay type: cell-based; conditions: human, HUVEC cells; read-out: Activity; in short: as §2
Mus musculus [7] = assay: Toxicity in VEGFA-stimulated mouse highly metastatic LLC cells xenografted C57BL/6 mouse assessed as lethargy at 0.5 to 5 mg/kg, sc qd for 7 days; assay type: organism-based; parameters: dose 0.5-5 mg/kg, route subcutaneous; conditions: in vivo, 168 h
Mus musculus [8] = assay: Toxicity in VEGFA-stimulated mouse highly metastatic LLC cells xenografted C57BL/6 mouse assessed as reduction of body weight at 0.5 to 5 mg/kg, sc qd for 18 days; assay type: organism-based; parameters: dose 0.5-5 mg/kg, route subcutaneous; conditions: in vivo, 432 h
In short: (§3)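 C57BL/6 mice bearing sc right-flank VEGF-A-hm LLC tumours (1 × 10^6 cells) were dosed sc at 0.5 or 5 mg/kg from day 12 after inoculation, over the 18-day growth study. Animals were monitored for body weight loss, lethargy, hair loss and mortality.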

HUVEC [9] = assay: Antiangiogenic activity against VEGFA-stimulated cell proliferation in HUVEC after 48 hrs by BrdU incorporation assay; assay type: functional, cell-based; conditions: Homo sapiens
[10] = test system: Lewis lung carcinoma cell line; assay: Antitumor activity against VEGFA-stimulated mouse highly metastatic LLC cells xenografted in C57BL/6 mouse assessed as reduction of tumor weight at 5 mg/kg, […] relative to control; assay type: functional; parameters: scale not given: the % may be the effect or the level left; conditions: route subcutaneous
HUVEC [11] = assay: Inhibition of VEGFA-stimulated VEGF production in HUVEC at 5 to 20 uM after 24 hrs by enzyme immunoassay; assay type: functional, cell-based; conditions: Homo sapiens
HUVEC [12] = assay: Down regulation of COX2 expression in HUVEC at 5 to 20 uM after 24 hrs by Western blot analysis; assay type: functional, cell-based; conditions: Homo sapiens
[13] = test system: Lewis lung carcinoma cell line; assay: Antiangiogenic activity against VEGFA-stimulated mouse highly metastatic LLC cells xenografted in C57BL/6 mouse assessed as reduction of vessel formation at 5 mg/kg, sc qd for 7 days relative to control; assay type: functional; parameters: scale not given: the % may be the effect or the level left; conditions: route subcutaneous
In short: (§4)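 VEGF-A-hm LLC cells (5 × 10^5 in 50 μL) were inoculated intradermally into the back skin of mice. Compound was given sc at 0.5 or 5 mg/kg/day for 7 days, starting day 3 after inoculation. Mice were killed on day 10 and the inoculated skin separated from underlying tissue. Only vessels directly supplying the tumour were counted under a dissecting microscope; reduction is versus untreated control.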

Mus musculus [14] = assay: Toxicity in VEGFA-stimulated mouse highly metastatic LLC cells xenografted C57BL/6 mouse assessed as hair loss at 0.5 to 5 mg/kg, sc qd for 18 days; assay type: organism-based; parameters: dose 0.5-5 mg/kg, route subcutaneous; conditions: in vivo, 432 h; in short: as §3
HUVEC [15] = assay: Down regulation of VEGFA-stimulated VEGF-A expression in HUVEC at 5 to 20 uM after 24 hrs by Western blot analysis in presence of p38 inhibitor SB203580; assay type: functional, cell-based; conditions: Homo sapiens
Mus musculus [16] = assay: Toxicity in VEGFA-stimulated mouse highly metastatic LLC cells xenografted C57BL/6 mouse assessed as mortality at 0.5 to 5 mg/kg, sc qd for 7 days; assay type: organism-based; parameters: dose 0.5-5 mg/kg, route subcutaneous; conditions: in vivo, 168 h
Mus musculus [17] = assay: Toxicity in VEGFA-stimulated mouse highly metastatic LLC cells xenografted C57BL/6 mouse assessed as mortality at 0.5 to 5 mg/kg, sc qd for 18 days; assay type: organism-based; parameters: dose 0.5-5 mg/kg, route subcutaneous; conditions: in vivo, 432 h; in short: as §3
HUVEC [18] = assay: Down regulation of VEGFR2 expression in VEGFA-stimulated HUVEC at 5 to 20 uM after 24 hrs by Western blot analysis; assay type: functional, cell-based; conditions: Homo sapiens
[19] = target: T1, MAP kinase p38 (Homo sapiens) (UniProt O15264+Q15759+Q16539+P53778); assay: Increase of VEGFA-stimulated p38 phosphorylation in HUVEC by Western blot analysis in presence of p38 inhibitor SB203580; assay type: protein assay
In short: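 VEGF-A-HUVECs were pretreated 30 min with SB203580 before the compound was added. Lysates with phosphatase inhibitors (10 μg/lane) were separated by 10% SDS-PAGE and immunoblotted (1:1000) for phospho-p38 and total p38, detected by HRP-ECL.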

[20] = test system: Lewis lung carcinoma cell line; assay: Antitumor activity against VEGFA-stimulated mouse highly metastatic LLC cells xenografted in C57BL/6 mouse assessed as reduction of tumor weight at 0.5 mg/kg, […] relative to control; assay type: functional; parameters: scale not given: the % may be the effect or the level left; conditions: route subcutaneous
[21] = test system: Lewis lung carcinoma cell line; assay: Antitumor activity against VEGFA-stimulated mouse highly metastatic LLC cells xenografted in C57BL/6 mouse assessed as tumor growth inhibition at 5 mg/kg, […] relative to control; assay type: functional; conditions: sc, 432 h, route subcutaneous, read-out: TGI
HUVEC [22] = assay: Inhibition of VEGFA-stimulated PGE2 production in HUVEC at 5 to 20 uM after 24 hrs by ELISA; assay type: functional, cell-based; conditions: Homo sapiens
[23] = target: c-Jun N-terminal kinase, JNK (Homo sapiens) (UniProt P45983+P53779+P45984); assay: Inhibition of VEGFA-stimulated JNK phosphorylation in HUVEC by Western blot analysis; assay type: cell-based; in short: as §1
[24] = target: T1, MAP kinase p38 (Homo sapiens); assay: Increase of VEGFA-stimulated p38 phosphorylation in HUVEC by Western blot analysis; assay type: protein assay; in short: as §1
HUVEC [25] = assay: Down regulation of VEGF-A expression in VEGFA-stimulated HUVEC at 5 to 20 uM after 24 hrs by Western blot analysis; assay type: functional, cell-based; conditions: Homo sapiens
HUVEC [26] = assay: Down regulation of VEGFA-stimulated COX2 expression in HUVEC at 5 to 20 uM after 24 hrs by Western blot analysis in presence of p38 inhibitor SB203580; assay type: functional, cell-based; conditions: Homo sapiens
HUVEC [27] = assay: Down regulation of VEGF-A expression in HUVEC at 5 to 20 uM after 24 hrs by Western blot analysis; assay type: functional, cell-based; conditions: Homo sapiens
[28] = Cytotoxicity against HUVEC assessed as cell viability at 5 uM after 48 hrs by MTT assay relative to control; assay type: cell-based; conditions: human, HUVEC cells; read-out: Activity; in short: as §2
Mus musculus [29] = assay: Toxicity in VEGFA-stimulated mouse highly metastatic LLC cells xenografted C57BL/6 mouse assessed as hair loss at 0.5 to 5 mg/kg, sc qd for 7 days; assay type: organism-based; parameters: dose 0.5-5 mg/kg, route subcutaneous; conditions: in vivo, 168 h
[30] = Cytotoxicity against HUVEC assessed as cell viability at 1 uM after 48 hrs by MTT assay relative to control; assay type: cell-based; conditions: human, HUVEC cells; read-out: Activity; in short: as §2
HUVEC [31] = assay: Down regulation of VEGFR2 expression in HUVEC at 5 to 20 uM after 24 hrs by Western blot analysis; assay type: functional, cell-based; conditions: Homo sapiens
Mus musculus [32] = assay: Toxicity in VEGFA-stimulated mouse highly metastatic LLC cells xenografted C57BL/6 mouse assessed as lethargy at 0.5 to 5 mg/kg, sc qd for 18 days; assay type: organism-based; parameters: dose 0.5-5 mg/kg, route subcutaneous; conditions: in vivo, 432 h; in short: as §3
[33] = test system: Lewis lung carcinoma cell line; assay: Antiangiogenic activity against VEGFA-stimulated mouse highly metastatic LLC cells xenografted in C57BL/6 mouse assessed as reduction of vessel formation at 0.5 mg/kg, sc qd for 7 days relative to control; assay type: functional; parameters: scale not given: the % may be the effect or the level left; conditions: route subcutaneous; in short: as §4
[34] = test system: Lewis lung carcinoma cell line; assay: Antitumor activity against VEGFA-stimulated mouse highly metastatic LLC cells xenografted in C57BL/6 mouse assessed as tumor growth inhibition at 0.5 mg/kg, […] relative to control; assay type: functional; conditions: sc, 432 h, route subcutaneous, read-out: TGI

Sequence of Mitogen-activated protein kinase; ERK1/ERK2 (Homo sapiens) (P27361 whole entry, looked up): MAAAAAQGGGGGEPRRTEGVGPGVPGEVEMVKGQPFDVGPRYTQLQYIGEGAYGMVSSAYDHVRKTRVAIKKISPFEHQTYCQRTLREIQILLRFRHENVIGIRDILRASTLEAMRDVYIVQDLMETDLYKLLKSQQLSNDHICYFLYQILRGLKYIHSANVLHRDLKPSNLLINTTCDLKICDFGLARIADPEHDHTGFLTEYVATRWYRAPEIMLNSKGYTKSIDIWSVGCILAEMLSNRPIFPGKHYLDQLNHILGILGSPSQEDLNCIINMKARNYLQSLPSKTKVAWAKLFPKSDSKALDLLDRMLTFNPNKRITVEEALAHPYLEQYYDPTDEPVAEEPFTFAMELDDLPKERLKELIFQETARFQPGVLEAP
Sequence of Mitogen-activated protein kinase; ERK1/ERK2 (Homo sapiens) (P28482 whole entry, looked up): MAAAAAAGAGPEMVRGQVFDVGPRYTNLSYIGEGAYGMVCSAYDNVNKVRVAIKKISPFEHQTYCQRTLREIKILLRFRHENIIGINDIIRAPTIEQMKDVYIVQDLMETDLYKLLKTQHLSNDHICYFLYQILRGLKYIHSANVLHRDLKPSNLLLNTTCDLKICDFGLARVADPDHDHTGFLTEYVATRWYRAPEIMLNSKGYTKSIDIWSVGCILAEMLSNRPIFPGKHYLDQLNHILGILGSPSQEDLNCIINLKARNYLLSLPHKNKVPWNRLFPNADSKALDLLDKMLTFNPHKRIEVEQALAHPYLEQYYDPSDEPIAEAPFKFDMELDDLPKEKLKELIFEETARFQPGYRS

CC[C@H](C)[C@H](NC(=O)CN)C(=O)NCC(=O)N[C@@H](C)C(=O)N[C@H](C(=O)N[C@@H](CC(C)C)C(=O)N[C@@H](CCCCN)C(=O)N[C@H](C(=O)N[C@@H](CC(C)C)C(=O)N[C@H](C(=O)N[C@H](C(=O)NCC(=O)N[C@@H](CC(C)C)C(=O)N1CCC[C@H]1C(=O)N[C@@H](C)C(=O)N[C@@H](CC(C)C)C(=O)N[C@H](C(=O)N[C@@H](CO)C(=O)N[C@@H](Cc1c[nH]c2ccccc12)C(=O)N[C@H](C(=O)N[C@@H](CCCCN)C(=O)N[C@@H](CCCNC(=N)N)C(=O)N[C@@H](CCCCN)C(=O)N[C@@H](CCCNC(=N)N)C(=O)N[C@@H](CCC(N)=O)C(=O)N[C@@H](CCC(N)=O)C(N)=O)[C@@H](C)CC)[C@@H](C)CC)[C@@H](C)O)[C@@H](C)O)C(C)C)C(C)C [MELITTIN]
inhibition [1]: Dose-dependent effect | IC50 (HUVEC [2]): 13 µM | inhibition (HUVEC [2]): Dose-dependent effect | Activity (HUVEC [3]): Active | viability at 48 h, 10 µM [4]: 99.4% | viability at 48 h, 20 µM [5]: 98.5% | viability at 48 h, 40 µM [6]: 96.5% | Activity (Mus musculus [7]): Non-toxic | Activity (Mus musculus [8]): Non-toxic | IC50 (HUVEC [9]): 18 µM | inhibition (HUVEC [9]): Dose-dependent effect | Activity [10]: 91% | inhibition (HUVEC [11]): Active | Activity (HUVEC [12]): inactive | Activity [13]: 59% | Activity (Mus musculus [14]): Non-toxic | Activity (HUVEC [15]): inactive | Activity (Mus musculus [16]): Non-toxic | Activity (Mus musculus [17]): Non-toxic | Activity (HUVEC [18]): Active | Activity [19]: inactive | Activity [20]: 60% | inhibition in vivo at 5 mg/kg [21]: 57% | inhibition (HUVEC [22]): Active | inhibition [23]: Active | Activity [24]: Dose-dependent effect | Activity (HUVEC [25]): Active | Activity (HUVEC [26]): inactive | Activity (HUVEC [27]): inactive | viability at 48 h, 5 µM [28]: 98.9% | Activity (Mus musculus [29]): Non-toxic | viability at 48 h, 1 µM [30]: 104% | Activity (HUVEC [31]): inactive | Activity (Mus musculus [32]): Non-toxic | Activity [33]: 52% | inhibition in vivo at 0.5 mg/kg [34]: 25%

CS(=O)(=O)Nc1ccc([N+](=O)[O-])cc1OC1CCCCC1 [NS-398]
inhibition (HUVEC [2]): Active | inhibition (HUVEC [9]): Active | Activity [13]: 22% | inhibition in vivo at 5 mg/kg [21]: 42%
